Results on four compounds are retold here after ChEMBL document CHEMBL1125331, “6-Hydroxy-3-n-propyl-2,3,4,5-tetrahydro-1H-3-benzazepine and analogs: new centrally acting 5-HT1A receptor agonists” (J Med Chem, 1992).

The structures appear in SMILES notation. Values joined by “and” are separate entries in the source; they are usually repeats but may differ in a detail not shown here. Equal entries are not always repeated.

In assay [1] the test system is Rattus norvegicus. The assay can be described thus: Effect evaluated in vivo on DA synthesis in limbic system at ED50 umol/kg after peroral administration. It counts as functional. In a few lines:
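Oral dosing in male Sprague-Dawley rats (200–300 g) pretreated with reserpine 5 mg/kg sc 18 h before. After decarboxylase inhibition with NSD 1015, brain 5-HTP or dopa accumulation (HPLC-electrochemical detection) indexed 5-HT synthesis, DA synthesis (limbic) or NE synthesis (hemispheres, mainly cortex).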

In assay [2] the test system is Rattus norvegicus. In words: Effect evaluated in vivo on DA synthesis in limbic system at ED50 umol/kg after subcutaneous administration. Type of assay: functional. In a few lines: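 Male Sprague-Dawley rats (200–300 g) pretreated with reserpine (5 mg/kg sc, 18 h before), then given the test drug sc; neutral solutions at 5 mL/kg. Dopa accumulation after decarboxylase inhibition with NSD 1015 indexes DA synthesis rate in limbic tissue, assayed by HPLC with electrochemical detection.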

Assay [3] has as its system Rattus norvegicus. In words: Effect evaluated in vivo on 5-HT synthesis in limbic system at ED50 umol/kg after subcutaneous administration. As to conditions: sc.
The subject of assay [4] is Rattus norvegicus. In words: The compound was tested in vivo for locomotor activity in rats at 0.2 umol/kg after subcutaneous administration.
Assay [5] deals with T1, 5-hydroxytryptamine receptor 1A (Rattus norvegicus, UniProt P19327).
T1 sequence (P19327 whole entry): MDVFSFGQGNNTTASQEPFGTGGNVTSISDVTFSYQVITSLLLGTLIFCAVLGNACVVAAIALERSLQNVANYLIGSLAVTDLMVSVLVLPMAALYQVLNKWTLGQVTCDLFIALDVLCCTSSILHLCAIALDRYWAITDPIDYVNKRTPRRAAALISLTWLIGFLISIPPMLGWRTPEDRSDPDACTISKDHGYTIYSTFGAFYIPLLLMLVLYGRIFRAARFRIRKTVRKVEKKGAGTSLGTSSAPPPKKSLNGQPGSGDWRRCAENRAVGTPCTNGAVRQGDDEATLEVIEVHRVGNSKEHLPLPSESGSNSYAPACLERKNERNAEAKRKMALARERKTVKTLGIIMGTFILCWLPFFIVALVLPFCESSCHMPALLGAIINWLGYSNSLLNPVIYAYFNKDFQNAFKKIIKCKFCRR
The assay can be described thus: Inhibitory activity against 5-hydroxytryptamine 1A receptor in rats, using [3H]8-OH-DPAT as radioligand. In a few lines: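 Rat whole-brain membranes (minus brainstem and cerebellum) in 50 mM Tris pH 8.0 with 120 mM NaCl, 4 mM CaCl2, 4 mM MgCl2 and 10 μM pargyline. Rapid filtration, then scintillation counting. Nonspecific binding defined with 10 μM 5-HT. IC50 by semi-log plot and linear regression.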

The target of assay [6] is D(2) dopamine receptor (Rattus norvegicus, UniProt P61169). In words: Inhibitory activity against Dopamine receptor D2 in rats using [3H]spiperone as radioligand. The method, boiled down: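 Rat striatal membranes in 50 mM potassium phosphate buffer pH 7.4 were incubated with 0.5 nM [3H]spiperone for 10 min at 37 °C. Specific binding was defined with 10 μM 6,7-ADTN.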

Assay [7] relates to Rattus norvegicus. The assay can be described thus: Effect evaluated in vivo on 5-HTP accumulation in limbic system at a dose 3.1 umol/kg (s.c.). It counts as functional. The method, boiled down:
(§1)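 Male Sprague-Dawley rats (200–300 g) were pretreated with reserpine 5 mg/kg sc 18 h before. Test compound was given sc at 5 mL/kg in neutral solution. 5-HT synthesis rate was indexed by […] 5-HTP accumulation after decarboxylase inhibition with NSD 1015, measured by HPLC-electrochemical detection. Dose-response used 4–6 dose levels, n = 4.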

The subject of assay [8] is Rattus norvegicus. In words: Effect evaluated in vivo on 5-HTP accumulation in limbic system at a dose 50 umol/kg (s.c.). Type of assay: functional. The method, boiled down: as §1
Assay [9] has as its system Rattus norvegicus. The assay can be described thus: Effect evaluated in vivo on 5-HTP accumulation in NE-rich hemispheres at a 0.20 dose uM/kg(sc). Type of assay: functional. In a few lines: (§2)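 Male Sprague-Dawley rats (200–300 g) were pretreated with reserpine 5 mg/kg sc 18 h beforehand. Test drug was given at neutral pH, 5 mL/kg. Aromatic amino acid decarboxylase was blocked with NSD 1015. 5-HTP in the dissected brain region was assayed by HPLC with electrochemical detection.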

The test system of assay [10] is Rattus norvegicus. The assay can be described thus: Effect evaluated in vivo on 5-HTP accumulation in NE-rich hemispheres at a 0.78 dose uM/kg(sc). It counts as functional. The method, boiled down: as §2
The test system of assay [11] is Rattus norvegicus. The assay can be described thus: Effect evaluated in vivo on 5-HTP accumulation in corpus striatum at a dose 12.5 umol/kg (s.c.). Type of assay: functional. In a few lines: as §2
Assay [12] has as its system Rattus norvegicus. The assay can be described thus: Effect evaluated in vivo on 5-HTP accumulation in corpus striatum at a dose 3.1 umol/kg (s.c.). Type of assay: functional. The method, boiled down:
as §2

Assay [13] deals with Rattus norvegicus. The assay can be described thus: Effect evaluated in vivo on 5-HTP accumulation in corpus striatum at a dose 50 umol/kg (s.c.). It counts as functional. The method, boiled down: as §2
Assay [14] deals with Rattus norvegicus. In words: Effect evaluated in vivo on 5-HTP accumulation in limbic system at a dose 0.20 umol/kg (s.c.). It counts as functional. The method, boiled down: as §2
For assay [15], the system named is Rattus norvegicus. The assay can be described thus: Effect evaluated in vivo on 5-HTP accumulation in limbic system at a dose 0.78 umol/kg (s.c.). Type of assay: functional. The method, boiled down: as §2
Assay [16] relates to Rattus norvegicus. The assay can be described thus: Effect evaluated in vivo on 5-HTP accumulation in limbic system at a dose 12.5 umol/kg (s.c.). It counts as functional. The method, boiled down:
as §1

The test system of assay [17] is Rattus norvegicus. In words: Effect evaluated in vivo on 5-HTP accumulation in NE-rich hemispheres at a 12.5 dose uM/kg(sc). It counts as functional. The method, boiled down: as §2
For assay [18], the system named is Rattus norvegicus. The assay can be described thus: Effect evaluated in vivo on 5-HTP accumulation in NE-rich hemispheres at a 3.1 dose uM/kg(sc). It counts as functional. In a few lines: as §2
For assay [19], the system named is Rattus norvegicus. In words: Effect evaluated in vivo on 5-HTP accumulation in NE-rich hemispheres at a 50 dose uM/kg(sc). It counts as functional. In a few lines: as §2
In assay [20] the test system is Rattus norvegicus. In words: Effect evaluated in vivo on 5-HTP accumulation in corpus striatum at a dose 0.20 umol/kg (s.c.). It counts as functional. The method, boiled down:
as §2

In assay [21] the test system is Rattus norvegicus. The assay can be described thus: Effect evaluated in vivo on 5-HTP accumulation in corpus striatum at a dose 0.78 umol/kg (s.c.). Type of assay: functional. In a few lines: as §2
Assay [22] has as its system Rattus norvegicus. In words: Effect evaluated in vivo on 5-HTP accumulation in NE-rich hemispheres at a 0.80 dose uM/kg(sc). It counts as functional. In a few lines:
as §2

The test system of assay [23] is Rattus norvegicus. In words: Effect evaluated in vivo on 5-HTP accumulation in limbic system after subcutaneous administration. Type of assay: functional. As to conditions: sc. In a few lines: as §2
For assay [24], the system named is Rattus norvegicus. The assay can be described thus: Effect evaluated in vivo on 5-HTP accumulation in limbic system at a dose 0.80 umol/kg (s.c.). It counts as functional. In a few lines:
as §1

The test system of assay [25] is Rattus norvegicus. The assay can be described thus: Effect evaluated in vivo on 5-HTP accumulation in NE-rich hemispheres after subcutaneous administration. It counts as functional. As to conditions: sc. The method, boiled down:
as §2

Assay [26] has as its system Rattus norvegicus. In words: Effect evaluated in vivo on 5-HTP accumulation in corpus striatum after subcutaneous administration. It counts as functional. To be noted: sc. The method, boiled down: as §2
Assay [27] relates to Rattus norvegicus. In words: Effect evaluated in vivo on 5-HTP accumulation in corpus striatum at a dose 0.80 umol/kg (s.c.). It counts as functional. The method, boiled down:
as §2

D(2) dopamine receptor, sequence (P61169 whole entry): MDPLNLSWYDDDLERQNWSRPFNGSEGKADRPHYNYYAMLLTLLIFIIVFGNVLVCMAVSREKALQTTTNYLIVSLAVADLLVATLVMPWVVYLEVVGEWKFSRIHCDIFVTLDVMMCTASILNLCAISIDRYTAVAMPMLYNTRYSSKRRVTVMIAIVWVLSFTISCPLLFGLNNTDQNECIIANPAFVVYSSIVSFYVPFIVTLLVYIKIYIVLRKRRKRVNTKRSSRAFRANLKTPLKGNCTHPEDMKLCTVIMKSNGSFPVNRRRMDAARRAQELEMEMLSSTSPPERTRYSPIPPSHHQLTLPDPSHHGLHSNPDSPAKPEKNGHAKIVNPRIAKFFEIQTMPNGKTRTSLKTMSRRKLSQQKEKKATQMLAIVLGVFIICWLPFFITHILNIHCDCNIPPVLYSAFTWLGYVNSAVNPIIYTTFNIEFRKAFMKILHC

`CCCN(CCC)C1CCc2cccc(O)c2C1` (configuration not stated) [8-OH-DPAT]: the ED50 in assay [1] is 3 µM/kg and 7.9 µM/kg and 7.6 µM/kg; in [2], 0.052 µM/kg and 0.063 µM/kg; in assay [3], 0.052 µmol/kg. The Locomotor activity in [4] is 66.

Usually IC50 stands for the concentration at which inhibition is half-maximal. A low value points to greater potency in that assay. For the compound `COc1cccc2c1CCN(C)CC2`, the values for the IC50 in assay [5] and in assay [6] were 0.48 µM and 2.3 µM, respectively. The Control in assay [7] turned out to be 108%; in [8], 67%; in assay [9], 126%; in assay [10], 81%; in assay [11] it was 74%; in assay [12], 89%. Further, the Control was found to be 72% in assay [13]; 110% in assay [14]; 93% in assay [15]; 86% in assay [16]; 76% in [17]; 93% in [18]. Also, the Control in assay [19] was found to be 80%; in assay [20] it was 98%; in assay [21] it was 97%. In addition, in assay [4], the Locomotor activity turned out to be 8.

Take `CCN1CCc2cccc(O)c2CC1`: the IC50 in assay [5] is 0.63 µM; in assay [6] it was 14 µM. Moreover, the Control in assay [7] stood at 89%; in assay [8] it was 46%; in [22], 108 µM/kg; in assay [11] it was 56%; in assay [12] it was 96%; in [13], 54%. Moreover, the Control in assay [24] was determined as 99%; in assay [16], 48%; in [17] it was 49%; in assay [19] it was 48%; in [27], 100%. For the same compound, the values for the ED50 in [23], in assay [25] and in assay [26] were 5 µmol/kg, 6 µmol/kg and 6.5 µmol/kg, respectively. For the same compound, the Locomotor activity in assay [4] came out at 31.

With `CCCCN1CCc2ccc(O)cc2CC1`, the Control in assay [8] is 119%; in assay [13], 106%; in assay [19] it was 114%.
